The values that follow come from ChEMBL document CHEMBL1154533, “Syntheses and evaluation of glucosyl aryl thiosemicarbazide and glucosyl thiosemicarbazone derivatives as antioxidant and anti-dyslipidemic agents” (2009).

Holding throughout (format): functional
What all share (design): scale not given: the % may be the effect or the level left

Test [1] in a line: Antioxidant activity assessed as reduction in generation of superoxide radicals at 200 ug/mL measured as formazone formation by spectrophotometry relative to control. The gist of the method:
(§1)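 Superoxide was generated enzymatically with xanthine ([…]), xanthine oxidase (0.04 U) and nitroblue tetrazolium (320 μM) in 100 mM phosphate buffer, pH 8.2, with or without compound. Incubated 30 min at 37 °C, then stopped with glacial acetic acid. Formazone was quantified spectrophotometrically (nmol/min). Mean ± SD of six; Student's t-test.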

For test [2], the system named is Rattus norvegicus. Description: Antidyslipidemic activity against triton-induced hyperlipidemia in Charles Foster rat assessed as reduction in phospholipid level at 100 mg/kg, po after 18 hrs relative to control. The gist of the method:
(§2)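 Adult male Charles Foster rats (200 […] 225 g), six per group. Triton WR-1339 at 400 mg/Kg ip induced hyperlipidemia. Test compound was given at 100 mg/Kg po, suspended in 0.2% w/v gum acacia in water, at the same time as triton; vehicle controls were included. After 18 h, retro-orbital blood was taken into EDTA and plasma obtained (2500 g, 4 °C, 10 min). Plasma was diluted 1:3 in saline and TC, PL and Tg measured by standard methods. Reported as mean […] SD; Student's t-test.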

In test [3] the test system is Rattus norvegicus. Description: Antidyslipidemic activity against triton-induced hyperlipidemia in Charles Foster rat assessed as reduction in total cholesterol level at 100 mg/kg, po after 18 hrs relative to control. The gist of the method:
as §2

The nature of test [4]: Antioxidant activity assessed as reduction in lipid peroxidation in microsomes at 200 ug/mL measured as malondialdehyde formation by spectrophotometry relative to control. The following applies: Microsome.
Test [5] concerns Rattus norvegicus. Description: Antidyslipidemic activity against triton-induced inhibition of post heparin lipolytic activity in Charles Foster rat hyperlipidemia model assessed as formation of free fatty acid per mL of plasma at 100 mg/kg, po after 18 hrs relative to control. The procedure, abridged:
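Triton WR-1339 rat model (400 mg/Kg ip; compound 100 mg/Kg po in gum acacia, given with triton; six rats per group). Post-heparin lipolytic activity was measured in plasma collected at 18 h. Expressed as nmol free fatty acid formed/h/mL plasma; mean ± SD.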

Test [6] deals with Rattus norvegicus. The test can be described thus: Antidyslipidemic activity against triton-induced hyperlipidemia in Charles Foster rat assessed as reduction in triglyceride level at 100 mg/kg, po after 18 hrs relative to control. The gist of the method:
as §2

Test [7] can be described thus: Antioxidant activity assessed as reduction in generation of hydroxyl radicals at 200 ug/mL measured as malondialdehyde formation by spectrophotometry relative to control.
Test [8] is described as follows: Antioxidant activity assessed as reduction in lipid peroxidation in microsomes at 100 ug/mL measured as malondialdehyde formation by spectrophotometry relative to control. The following applies: Microsome.
Test [9] in a line: Antioxidant activity assessed as reduction in generation of superoxide radicals at 100 ug/mL measured as formazone formation by spectrophotometry relative to control. The procedure, abridged:
as §1

Test [10] is described as follows: Antioxidant activity assessed as reduction in generation of hydroxyl radicals at 100 ug/mL measured as malondialdehyde formation by spectrophotometry relative to control.
In test [11] the test system is Rattus norvegicus. Description: Decrease in triton-induced increase in protein level in Charles Foster rat hyperlipidemia model at 100 mg/kg, po after 18 hrs relative to control.

`CC(=O)OC[C@H]1O[C@@H](NC(=S)NNc2ccc([N+](=O)[O-])cc2[N+](=O)[O-])[C@H](OC(C)=O)[C@@H](OC(C)=O)[C@@H]1OC(C)=O`: the Activity amounted to 28% in [1]; 10% in [2]; 13% in [3]; 36% in test [4]; 17% in test [5]; 8% in [6]. Besides, the Activity came out at 26% in test [7]; 23% in test [8]; 22% in test [9]; 18% in test [10]; 13% in test [11].

Regarding `CC(=O)OC[C@H]1O[C@@H](NC(=S)NNc2ccc(F)cc2)[C@H](OC(C)=O)[C@@H](OC(C)=O)[C@@H]1OC(C)=O`, the Activity in test [1] was determined as 29%; in test [2], 14%; in test [3], 13%; in [4], 34%; in test [5] it was 14%; in test [6], 9%. Besides, the Activity stood at 36% in [7]; 22% in test [8]; 15% in test [9]; 22% in test [10]; 18% in test [11].

For `CC(=O)OC[C@H]1O[C@@H](NC(=S)N/N=C(\C)c2cccc([N+](=O)[O-])c2)[C@H](OC(C)=O)[C@@H](OC(C)=O)[C@@H]1OC(C)=O`, the Activity in test [1] is 33%; in test [2], 19%; in test [3], 23%; in [4] it was 30%; in [5] it was 10%; in test [6], 18%. Further, the Activity is 35% in [7]; 20% in test [8]; 17% in [9]; 24% in test [10]; 19% in test [11].

As to `Oc1ncnc2[nH]ncc12`, the Activity in test [9] was 77%.

In the case of `OC[C@@H](O)[C@@H](O)[C@H](O)[C@H](O)CO`, the Activity in test [10] was found to be 45%.

`CC(=O)OC[C@H]1O[C@@H](NC(=S)NNc2ccc(F)cc2F)[C@H](OC(C)=O)[C@@H](OC(C)=O)[C@@H]1OC(C)=O`: the Activity in [1] was found to be 27%; in [2] it was 25%; in [3] it was 24%; in test [4] it was 31%; in test [5] it was 23%; in test [6] it was 25%. In addition, the Activity in test [7] was 35%; in test [8], 24%; in test [9] it was 16%; in [10], 20%; in [11], 20%.

As for `CC(=O)OC[C@H]1O[C@@H](NC(=S)N/N=C(\C)c2ccc(Br)cc2)[C@H](OC(C)=O)[C@@H](OC(C)=O)[C@@H]1OC(C)=O`, the Activity amounted to 33% in test [1]; 26% in [2]; 22% in test [3]; 29% in [4]; 16% in [5]; 25% in test [6]. The Activity in test [7] is 24%; in test [8], 16%; in test [9], 21%; in test [10] it was 14%; in [11], 26%.

In the case of `COc1ccc(/C(C)=N/NC(=S)N[C@@H]2O[C@H](COC(C)=O)[C@@H](OC(C)=O)[C@H](OC(C)=O)[C@H]2OC(C)=O)cc1OC`, the Activity came out at 24% in [1]; 23% in test [2]; 19% in [3]; 35% in test [4]; 25% in test [5]; 22% in test [6]. Besides, the Activity worked out at 27% in test [7]; 22% in [8]; 9% in [9]; 15% in test [10]; 24% in test [11].

Consider `CC(=O)OC[C@H]1O[C@@H](NC(=S)NNc2ccccc2)[C@H](OC(C)=O)[C@@H](OC(C)=O)[C@@H]1OC(C)=O`, for which the Activity in test [1] amounted to 32%; in test [2], 10%; in test [3], 11%; in [4], 39%; in test [5], 8%; in [6] it was 9%. In addition, the Activity in [7] came to 42%; in [8] it was 23%; in test [9] it was 19%; in test [10], 25%; in test [11] it was 16%.

As to `CC(=O)OC[C@H]1O[C@@H](NC(=S)N/N=C/c2ccc([N+](=O)[O-])cc2)[C@H](OC(C)=O)[C@@H](OC(C)=O)[C@@H]1OC(C)=O`, the Activity in test [1] was 23%; in test [2] it was 14%; in test [3], 19%; in test [4] it was 31%; in test [5], 13%; in test [6], 11%. Also, the Activity in test [7] amounted to 23%; in test [8], 18%; in test [9], 13%; in test [10], 17%; in test [11], 22%.

Regarding `CC(=O)OC[C@H]1O[C@@H](NC(=S)N/N=C(\C)c2cc(C)ccc2C)[C@H](OC(C)=O)[C@@H](OC(C)=O)[C@@H]1OC(C)=O`, the Activity in test [1] amounted to 30%; in test [2], 18%; in test [3] it was 18%; in test [4] it was 26%; in test [5], 10%; in test [6], 17%. In addition, the Activity in test [7] amounted to 29%; in test [8] it was 16%; in test [9], 20%; in [10], 16%; in test [11], 12%.

Consider `COc1ccc(NNC(=S)N[C@@H]2O[C@H](COC(C)=O)[C@@H](OC(C)=O)[C@H](OC(C)=O)[C@H]2OC(C)=O)cc1`, for which the Activity is 37% in [1]; 12% in test [2]; 18% in test [3]; 32% in test [4]; 7% in test [5]; 10% in test [6]. Besides, the Activity was determined as 23% in [7]; 28% in test [8]; 21% in test [9]; 15% in test [10]; 18% in test [11].

As to `Cc1ccc(C)c(OCCCC(C)(C)C(=O)O)c1` [GEMFIBROZIL], the Activity in [2] worked out at 39%; in [3], 38%; in test [5], 34%; in [6], 37%; in [11] it was 33%.

Turning to `CC(=O)OC[C@H]1O[C@@H](NC(=S)N/N=C/c2ccc([N+](=O)[O-])s2)[C@H](OC(C)=O)[C@@H](OC(C)=O)[C@@H]1OC(C)=O`, the Activity in test [1] came to 34%; in test [2], 16%; in test [3], 13%; in [4] it was 23%; in test [5], 14%; in test [6], 14%. The Activity in test [7] is 37%; in test [8], 11%; in test [9], 20%; in test [10], 20%; in test [11], 19%.
